Columns and labels:
[1] = biological target: T1, Polyunsaturated fatty acid 5-lipoxygenase (Rattus norvegicus, UniProt P12527); assay: Tested for its inhibitory activity against arachidonic acid in rat 5-lipoxygenase.
T1 sequence (P12527 whole entry): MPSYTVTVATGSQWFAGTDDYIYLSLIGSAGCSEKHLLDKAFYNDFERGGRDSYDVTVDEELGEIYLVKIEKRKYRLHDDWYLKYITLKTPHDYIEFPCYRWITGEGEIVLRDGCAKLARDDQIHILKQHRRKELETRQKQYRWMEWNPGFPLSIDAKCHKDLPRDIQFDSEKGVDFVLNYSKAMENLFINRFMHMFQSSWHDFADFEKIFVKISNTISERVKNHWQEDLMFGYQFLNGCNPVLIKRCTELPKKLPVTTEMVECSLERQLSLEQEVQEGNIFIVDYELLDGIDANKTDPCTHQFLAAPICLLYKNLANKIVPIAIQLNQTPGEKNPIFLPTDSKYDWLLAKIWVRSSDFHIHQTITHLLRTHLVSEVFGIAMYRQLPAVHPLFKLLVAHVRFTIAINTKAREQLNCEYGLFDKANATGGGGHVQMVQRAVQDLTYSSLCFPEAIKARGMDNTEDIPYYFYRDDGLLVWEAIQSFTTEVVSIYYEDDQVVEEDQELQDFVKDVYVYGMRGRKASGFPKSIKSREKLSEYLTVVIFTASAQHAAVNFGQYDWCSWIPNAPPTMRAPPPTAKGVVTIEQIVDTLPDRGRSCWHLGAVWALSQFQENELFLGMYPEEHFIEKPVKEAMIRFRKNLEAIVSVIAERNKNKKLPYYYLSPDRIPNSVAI
Procedure, shortened: (§1)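 10000g supernatant from rat PMN leukocytes incubated 10 min with [14C]arachidonic acid. 5-Lipoxygenase activity taken as percentage conversion to 5-HETE plus 5,12-diHETEs.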

Canis familiaris = species: Canis familiaris; assay: Effect on methemoglobin formation in canine venous blood containing heparin; format: functional, Canis lupus familiaris
Rattus norvegicus [2] = species: Rattus norvegicus; assay: Percentage inhibition against antigen induced dyspnea in hyperactive inbred rat at a dose of […]; format: functional
[3] = biological target: Arachidonate 5-lipoxygenase (Homo sapiens); assay: Inhibitory activity of LTB4 production in human PMN
[4] = Measure of AUCpo/AUCiv x 100% of the parent compound before (free) and after (total) beta-glucuronidase treatment; total 27%; format: ADME, organism-based; conditions: in vivo, po; read-out: Bioavailabiility
[5] = Peak concentration of drug in rat plasma after oral dosing at 20 mg/kg. Concentration of parent compound was measured before (free) and after (total) beta-glucuronidase treatment; total 3.1 uM; format: ADME, organism-based; design: dose 20 mg/kg, route oral; conditions: read-out: Plasma level
Rattus norvegicus [6] = assay: Effective dose against antigen induced dyspnea in hyperactive inbred rat at a dose of 0.5 mg/kg; format: functional
Procedure, shortened: (§2)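 Inbred hyperreactive rats, six per group, dosed po 2 h before aerosol ovalbumin challenge, with drug suspension or vehicle (0.4% Methocel/0.5% Tween 80, 10 mL/kg). Methysergide 3 mg/kg iv given 5 min before antigen. Dyspnea duration recorded by pneumotachograph. % inhibition of duration is relative to vehicle controls. Student's t test used; ED50 from linear regression.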

Rattus norvegicus [7] = assay: Percentage inhibition against antigen induced dyspnea in hyperactive inbred rat at a dose of 0.05 mg/kg; format: functional; procedure, shortened: as §2
[8] = biological target: T1, Polyunsaturated fatty acid 5-lipoxygenase; assay: The compound was tested for its inhibitory activity against arachidonic acid in rat 5-lipoxygenase; procedure, shortened: as §1
[9] = Measure of AUCpo/AUCiv x 100% of the parent compound before (free) and after (total) beta-glucuronidase treatment; total 72%; format: ADME, organism-based; conditions: in vivo, po; read-out: Bioavailabiility
[10] = Peak concentration of drug in rat plasma after oral dosing at 20 mg/kg. Concentration of parent compound was measured before (free) and after (total) beta-glucuronidase treatment; total 2.2 uM; format: ADME, organism-based; design: dose 20 mg/kg, route oral; conditions: read-out: Plasma level
Rattus norvegicus [11] = species: Rattus norvegicus; assay: Effective dose against antigen induced dyspnea in hyperactive inbred rat at a dose of […]; format: functional
Rattus norvegicus [12] = assay: Percentage inhibition against antigen induced dyspnea in hyperactive inbred rat at a dose of 0.5 mg/kg; format: functional; conditions: for inhibition in vivo at 0.5 mg/kg: Rattus norvegicus; procedure, shortened: as §2
Rattus norvegicus [13] = assay: Peak concentration of drug in rat plasma after oral dosing at 20 mg/kg. Concentration of parent compound was measured before (free) and after (total) beta-glucuronidase treatment; total 0.7 uM; format: functional, organism-based; design: dose 20 mg/kg
[14] = Measure of AUCpo/AUCiv x 100% of the parent compound before (free) and after (total) beta-glucuronidase treatment; total 76%; format: ADME, organism-based; conditions: in vivo, po; read-out: Bioavailabiility
[15] = Peak concentration of drug in rat plasma after oral dosing at 20 mg/kg. Concentration of parent compound was measured before (free) and after (total) beta-glucuronidase treatment; total 3.8 uM; format: ADME, organism-based; design: dose 20 mg/kg, route oral; conditions: read-out: Plasma level
[16] = Measure of AUCpo/AUCiv x 100% of the parent compound before (free) and after (total) beta-glucuronidase treatment; total 10%; format: ADME, organism-based; conditions: in vivo, po; read-out: Bioavailabiility
[17] = Peak concentration of drug in rat plasma after oral dosing at 20 mg/kg. Concentration of parent compound was measured before (free) and after (total) beta-glucuronidase treatment; total 3.0 uM; format: ADME, organism-based; design: dose 20 mg/kg, route oral; conditions: read-out: Plasma level
[18] = Measure of AUCpo/AUCiv x 100% of the parent compound before (free) and after (total) beta-glucuronidase treatment; total 4%; format: ADME, organism-based; conditions: in vivo, po; read-out: Bioavailabiility
[19] = Peak concentration of drug in rat plasma after oral dosing at 20 mg/kg. Concentration of parent compound was measured before (free) and after (total) beta-glucuronidase treatment; total 3.4 uM; format: ADME, organism-based; design: dose 20 mg/kg, route oral; conditions: read-out: Plasma level

| SMILES | IC50 [1] | Formation (Canis familiaris) | IC50 [3] | further results |
| --- | --- | --- | --- | --- |
| C=CCc1cc2c(cc1O)C(C)(C)C(Cc1ccc(OC)cc1)O2 (stereo not drawn) | 164 nM | 1% | 49 nM | inhibition in vivo at […] (Rattus norvegicus [2]; dose 1.5 mg/kg): 68% |
| C=CCc1c(O)ccc2c1CC(CCc1ccccc1)O2 (stereo not drawn) | 25 nM | 18% | 38 nM |  |
| Oc1cc2c(cc1CCCOc1ccccc1)OC(CCc1ccc(Cl)cc1)C2 (stereo not drawn) | 51 nM | 2.8% | 41 nM | bioavailability [4]: 6%; Cmax [5]: 300 nM; ED50 (Rattus norvegicus [6]): 0.07 mg/kg; inhibition in vivo at 0.05 mg/kg (Rattus norvegicus [7]): 56%; inhibition in vivo at […] (Rattus norvegicus [2]; dose 0.15 mg/kg): 66% |
| CCCc1cc(Cl)c2c(c1O)C(C)C(Cc1ccc(OC)cc1)O2 (stereo not drawn) |  |  | 235 nM |  |
| CCCc1c(O)c(CCCOc2ccccc2)cc2c1CC(CCc1ccccc1)O2 (stereo not drawn) |  | 2% | 52 nM | IC50 [8]: 127 nM |
| CCCc1cc2c(cc1O)C(C)C(Cc1ccc(OC)cc1)O2 (stereo not drawn) |  | 6% | 18 nM | IC50 [8]: 35 nM |
| CCCc1c(O)c(CCCOc2ccc(C3N=NN=N3)cc2)cc2c1CC(CCc1ccccc1)O2 (stereo not drawn) | 45 nM | 2% | 107 nM | bioavailability [9]: 12%; Cmax [10]: 1600 nM; ED50 at […] (Rattus norvegicus [11]): 0.03 mg/kg; inhibition in vivo at 0.05 mg/kg (Rattus norvegicus [7]): 52%; inhibition in vivo at 0.5 mg/kg (Rattus norvegicus [12]): 64%; inhibition in vivo at […] (Rattus norvegicus [2]; dose 0.15 mg/kg): 61% |
| Oc1cc2c(cc1CCCOc1ccccc1)OCC2 |  |  | 57 nM |  |
| Oc1ccc2c(c1)CC(CCc1ccccc1)O2 (stereo not drawn) |  | 40% | 275 nM |  |
| Oc1cc2c(cc1CCCOc1ccc(C3N=NN=N3)cc1)OC(CCc1ccccc1)C2 (stereo not drawn) |  |  | 201 nM |  |
| C=CCc1cc2c(cc1O)C(C)(C)C(CCc1ccc(OC)cc1)O2 (stereo not drawn) | 52 nM | 2% | 47 nM | Plasma level (Rattus norvegicus [13]): 0 µM; inhibition in vivo at […] (Rattus norvegicus [2]; dose 1.5 mg/kg): 50% |
| Oc1cc2c(cc1Cc1ccccc1)OC(CCc1ccccc1)C2 (stereo not drawn) | 48 nM | 6% | 18 nM | bioavailability [14]: 44%; Cmax [15]: 1600 nM; ED50 at […] (Rattus norvegicus [11]): 0.3 mg/kg; inhibition in vivo at 0.05 mg/kg (Rattus norvegicus [7]): 44%; inhibition in vivo at 0.5 mg/kg (Rattus norvegicus [12]): 53%; inhibition in vivo at […] (Rattus norvegicus [2]; dose 0.15 mg/kg): 44% |
| Oc1cc2c(cc1CCCSc1nc3ccccc3s1)OC(CCc1ccccc1)C2 (stereo not drawn) | 45 nM | 1% | 22 nM |  |
| CCCc1c(OCCCc2cc3c(cc2O)CC(CCc2ccccc2)O3)ccc(C(C)=O)c1O (stereo not drawn) | 53 nM | 3% | 9 nM | Inhibition (Rattus norvegicus [12]; 0.5 mg/kg): 50%; inhibition in vivo at 0.5 mg/kg (Rattus norvegicus [12]): 50% |
| COc1ccc(CC2Oc3ccc(O)cc3C2C)cc1 (stereo not drawn) |  | 6% | 107 nM |  |
| CCCc1cc2c(cc1O)C(C)(C)C(CCc1ccc(S(C)(=O)=O)cc1)O2 (stereo not drawn) |  |  | 176 nM |  |
| Oc1cc2c(cc1CCCSc1ccncc1)OC(CCc1ccccc1)C2 (stereo not drawn) | 8 nM | 6% | 14 nM | bioavailability [16]: 11%; Cmax [17]: 1000 nM; inhibition in vivo at […] (Rattus norvegicus [2]; dose 1.5 mg/kg): 51% |
| CC1(C)c2cc(O)c(CCCOc3ccccc3)cc2OC1CCc1ccc(Cl)cc1 (stereo not drawn) |  |  | 472 nM |  |
| C=CCc1cc2c(cc1O)CC(CCc1ccccc1)O2 (stereo not drawn) | 17 nM | 52% | 10 nM | inhibition in vivo at 0.5 mg/kg (Rattus norvegicus [12]): 65%; inhibition in vivo at […] (Rattus norvegicus [2]; dose 1.5 mg/kg): 50% |
| CCCc1cc2c(cc1O)C(C)(C)C(CCc1ccc(SC)cc1)O2 (stereo not drawn) | 92 nM |  | 28 nM |  |
| CS(=O)(=O)c1ccc(Cc2cc3c(cc2O)CC(CCc2ccccc2)O3)cc1 (stereo not drawn) |  |  | 190 nM |  |
| CCCc1cc2c(cc1O)C(C)(C)C(CCSc1ccccn1)O2 (stereo not drawn) | 44 nM |  | 75 nM |  |
| O=C(O)c1ccc(OCCCc2cc3c(cc2O)CC(CCc2ccccc2)O3)cc1 (stereo not drawn) | 44 nM | 3% | 356 nM |  |
| COc1nc2c(SCCCc3cc4c(cc3O)CC(CCc3ccccc3)O4)cccc2cc1C(=O)O (stereo not drawn) | 50 nM | 1% | 37 nM | bioavailability [18]: 3%; Cmax [19]: 1000 nM; ED50 at […] (Rattus norvegicus [11]): < 0.05 mg/kg; inhibition in vivo at 0.05 mg/kg (Rattus norvegicus [7]): 55%; inhibition in vivo at 0.5 mg/kg (Rattus norvegicus [12]): 69%; inhibition in vivo at […] (Rattus norvegicus [2]; dose 0.15 mg/kg): 72% |
| CC1(C)c2cc(O)c(CCCOc3ccccc3)cc2OC1CCc1ccccc1 (stereo not drawn) | 40 nM | 6% | 38 nM | inhibition in vivo at […] (Rattus norvegicus [2]; dose 1.5 mg/kg): 48% |

From ChEMBL document CHEMBL1125428, “Development of 2,3-dihydro-6-(3-phenoxypropyl)-2-(2-phenylethyl)-5-benzofuranol (L-670,630) as a potent and orally active inhibitor of 5-lipoxygenase” (J Med Chem, 1992)
